Measured values from ChEMBL document CHEMBL1153431, “Potent inhibitors of pro-inflammatory cytokine production produced by a marine-derived bacterium” (J Med Chem, 2009).

What was measured:
[1] = Inhibition of pro-inflammatory cytokine IL5 production in ovalbumin-stimulated BALB/c mouse TH2 cells after 48 hrs by sandwich-ELISA; assay type: functional, cell-based; conditions: TH2, 48 h
Method in brief: (§1)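 Splenocytes from female Balb-C mice (6-8 weeks) immunized subcutaneously weekly for four weeks with 25 µg OVA adsorbed to 1 mg alum in PBS. Cells in RPMI-1640 at 1.3 × 10^6 cells/mL, given compound in DMSO plus OVA allergen; DMSO and DMSO+OVA replicate wells as controls. After 48 h incubation, supernatant cytokine measured by colorimetric sandwich ELISA.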

[2] = Inhibition of pro-inflammatory cytokine IL5 production in ovalbumin-stimulated BALB/c mouse TH2 cells at 5 nM after 48 hrs by sandwich-ELISA relative to control; assay type: functional; design: scale not given: the % may be the effect or the level left
Method in brief: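 Splenocytes from female BALB/c mice (6-8 weeks) were used, taken after weekly subcutaneous immunisation for 4 weeks with 25 µg OVA on 1 mg alum in PBS. Cells were held at 1.3 × 10^6 cells/mL in RPMI-1640 and given compound in DMSO plus OVA for 48 h. Controls were DMSO ± OVA wells. Supernatant IL-5 was read by colorimetric sandwich ELISA.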

[3] = Cytotoxicity against BALB/c mouse TH2 cells after 48 hrs by Trypan blue assay; assay type: cell-based; conditions: read-out: LD50
Method in brief: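 Splenocytes from OVA/alum-immunized female Balb-C mice (6-8 weeks) in RPMI-1640 at 1.3 × 10^6 cells/mL, exposed to compound in DMSO with OVA allergen for 48 h. Adherent cells stained with trypan blue and counted visually on a hemocytometer to assess viability.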

[4] = Inhibition of pro-inflammatory cytokine IL13 production in ovalbumin-stimulated BALB/c mouse TH2 cells after 48 hrs by sandwich-ELISA; assay type: functional, cell-based; conditions: TH2, 48 h; method in brief: as §1
[5] = Inhibition of pro-inflammatory cytokine IL1 production in ovalbumin-stimulated BALB/c mouse APC at 10 nM after 48 hrs by sandwich-ELISA relative to control; assay type: functional; design: scale not given: the % may be the effect or the level left; method in brief: as §1
[6] = Inhibition of pro-inflammatory cytokine TNFalpha production in ovalbumin-stimulated BALB/c mouse APC at 10 nM after 48 hrs by sandwich-ELISA relative to control; assay type: functional; design: scale not given: the % may be the effect or the level left; method in brief: as §1
[7] = Therapeutic index, ratio of LD50 for BALB/c mouse TH2 cells to IC50 for pro-inflammatory cytokine production in BALB/c mouse TH2 cells; assay type: cell-based; conditions: read-out: TI
Method in brief: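 Splenocytes came from OVA/alum-immunised female BALB/c mice (25 µg OVA s.c. weekly for 4 weeks) and were held at 1.3 × 10^6 cells/mL in RPMI-1640. They were exposed to compound in DMSO with OVA for 48 h, with DMSO ± OVA control wells. Cytokines in the supernatant were measured by sandwich ELISA. Viability of adherent cells was scored by trypan blue hemocytometer counting.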

| Compound | IC50 [1] [µM] | Activity [2] [%] | CC50 at 48 h [3] [µM] | IC50 [4] [µM] | Activity [5] [%] | Activity [6] [%] | selectivity ratio [7] |
| --- | --- | --- | --- | --- | --- | --- | --- |
| C[C@@H]1C[C@H]2[C@@H]3CCC4=CC(=O)C=C[C@]4(C)[C@@]3(F)[C@@H](O)C[C@]2(C)[C@@]1(O)C(=O)CO [DEXAMETHASONE] | 0.005 | >80 | > 7.1 | 0.005 |  |  |  |
| CC(=O)O[C@H]1[C@H](C)OC(=O)[C@@H](NC(=O)c2cccc(NC=O)c2O)[C@@H](C)OC(=O)[C@@H]1Cc1ccccc1 [SPLENOCIN A] | 0.0031 |  | > 1.8 |  |  |  |  |
| CC(C)C(=O)O[C@H]1[C@H](C)OC(=O)[C@@H](NC(=O)c2cccc(NC=O)c2O)[C@@H](C)OC(=O)[C@@H]1Cc1ccccc1 [SPLENOCIN B] | 0.0018 | >80 | > 1.7 | 0.0016 | 85 | 75 | > 500 |
| CCC(C)C(=O)O[C@H]1[C@H](C)OC(=O)[C@@H](NC(=O)c2cccc(NC=O)c2O)[C@@H](C)OC(=O)[C@@H]1Cc1ccccc1 (some centres undefined) [SPLENOCIN C] | 0.0067 |  | > 0.56 | 0.0073 |  |  |  |
| CC[C@H]1C(=O)O[C@H](C)[C@H](NC(=O)c2cccc(NC=O)c2O)C(=O)O[C@@H](C)[C@@H]1OC(=O)c1ccccc1 [SPLENOCIN D] | 0.0479 |  | > 0.55 | 0.0437 |  |  |  |
| CCCC[C@H]1C(=O)O[C@H](C)[C@H](NC(=O)c2cccc(NC=O)c2O)C(=O)O[C@@H](C)[C@@H]1OC(=O)c1ccccc1 [SPLENOCIN E] | 0.0166 |  | > 0.57 | 0.0159 |  |  |  |
| CCCCC[C@H]1C(=O)O[C@H](C)[C@H](NC(=O)c2cccc(NC=O)c2O)C(=O)O[C@@H](C)[C@@H]1OC(=O)c1ccccc1 [SPLENOCIN F] | 0.0094 |  | > 0.56 | 0.0068 |  |  |  |
| CCCCCC[C@H]1C(=O)O[C@H](C)[C@H](NC(=O)c2cccc(NC=O)c2O)C(=O)O[C@@H](C)[C@@H]1OC(=O)c1ccccc1 [SPLENOCIN G] | 0.005 |  | > 0.55 | 0.0052 | 85 | 75 |  |
| CCCCC(C)C[C@H]1C(=O)O[C@H](C)[C@H](NC(=O)c2cccc(NC=O)c2O)C(=O)O[C@@H](C)[C@@H]1OC(=O)c1ccccc1 (some centres undefined) [SPLENOCIN H] | 0.0043 |  | > 1.6 | 0.0051 |  |  |  |
| C[C@@H]1OC(=O)[C@@H](NC(=O)c2cccc(NC=O)c2O)[C@@H](C)OC(=O)[C@H](Cc2ccccc2)[C@H]1OC(=O)c1ccccc1 [SPLENOCIN I] | 0.0158 |  | > 0.54 | 0.0152 |  |  |  |
| C[C@@H]1OC(=O)[C@@H](NC(=O)c2cccc(NC=O)c2O)[C@@H](C)OC(=O)[C@H](Cc2ccccc2)[C@H]1O [SPLENOCIN J] | 1.02 |  | > 6 | 0.826 |  |  |  |
